Measured values reported in article PMC2211770 (The Journal of Experimental Medicine, 2004).
Residues, ends and D or L forms follow the SMILES beside them. *: point of attachment. Cbz = O=C(OCc1ccccc1)*; CH2F = FC*

Legend:
[1] = molecular target: T1, Recombinant human caspase-5 (Homo sapiens, UniProt P51878); assay: M867 potency against recombinant human caspase-5; format: biochemical
T1 sequence (P51878 137-327 limits assumed): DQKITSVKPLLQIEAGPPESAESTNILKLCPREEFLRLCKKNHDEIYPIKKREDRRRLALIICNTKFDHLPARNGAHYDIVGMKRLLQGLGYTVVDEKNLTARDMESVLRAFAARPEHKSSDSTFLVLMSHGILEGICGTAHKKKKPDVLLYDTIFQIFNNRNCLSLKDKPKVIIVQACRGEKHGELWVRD
T1 sequence (P51878 347-434 limits assumed): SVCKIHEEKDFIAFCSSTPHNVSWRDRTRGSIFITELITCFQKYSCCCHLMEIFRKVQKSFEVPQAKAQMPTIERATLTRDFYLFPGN

[2] = system: DNA fragmentation in thymocytes; assay: DNA fragmentation; format: in vivo, rat; conditions: for Percentage of subdiploid cells (±SE): thymus 24 h
Outline: (§1)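 CLP then followed: the ligated cecum was pierced through and through with a 20-gauge cannula and a silk thread was left in place for leakage. Shams had the cecum exteriorized only. Rats got 1 c.c. saline s.c., then a 2 ml/kg i.v. bolus of vehicle or test compound and 2 ml/h/kg infusion for 24 h. In the titration, doses were 0–10 mg/kg/h with one rat per dose. Thymus taken 24 h post-surgery.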

[3] = molecular target: T2, Recombinant human caspase-6 (Homo sapiens, UniProt P55212); assay: M867 potency against recombinant human caspase-6; format: biochemical
T2 sequence (P55212 24-179 limits assumed): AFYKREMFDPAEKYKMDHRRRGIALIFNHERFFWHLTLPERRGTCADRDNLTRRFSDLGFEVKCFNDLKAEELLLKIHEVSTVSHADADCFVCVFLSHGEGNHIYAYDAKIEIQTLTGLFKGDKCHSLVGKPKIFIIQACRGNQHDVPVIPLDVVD
T2 sequence (P55212 194-293 limits assumed): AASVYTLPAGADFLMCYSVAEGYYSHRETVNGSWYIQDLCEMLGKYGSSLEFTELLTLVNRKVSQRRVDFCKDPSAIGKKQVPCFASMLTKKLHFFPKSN

[4] = molecular target: T3, Recombinant human caspase-10 (Homo sapiens, UniProt Q92851); assay: M867 potency against recombinant human caspase-10; format: biochemical
T3 sequence (Q92851 220-415 limits assumed): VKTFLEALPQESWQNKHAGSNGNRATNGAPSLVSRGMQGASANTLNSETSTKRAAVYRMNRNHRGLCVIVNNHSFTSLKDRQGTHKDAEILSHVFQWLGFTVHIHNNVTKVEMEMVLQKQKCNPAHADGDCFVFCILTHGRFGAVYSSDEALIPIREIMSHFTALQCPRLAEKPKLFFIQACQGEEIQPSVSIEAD
T3 sequence (Q92851 416-521 limits assumed): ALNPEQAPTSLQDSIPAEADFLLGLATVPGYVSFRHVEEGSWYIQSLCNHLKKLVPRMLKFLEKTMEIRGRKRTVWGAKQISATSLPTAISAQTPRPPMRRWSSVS

[5] = system: αII-spectrin cleavage in thymocytes; assay: αII-spectrin cleavage in the thymus of CLP-induced septic rats; format: in vivo, rat; conditions: for Spectrin cleavage OD (±SE): thymus 24 h
Outline: as §1

caspase-3 processing = assay: Caspase-3 Western blotting on thymus extracts of CLP rats dosed with M867; format: in vivo, rat; conditions: all M867 doses
Outline: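 Female Sprague-Dawley rats (250–300 g) had CLP via a 20-gauge through-and-through cecal puncture with a silk wick. Test compound was given as an i.v. femoral catheter bolus (2 ml/kg) then infused at 0–10 mg/kg/h for 24 h (vehicle n = 6; n = 1 per dose). Thymus lysates (40 μg, heat-denatured) were run on 10–20% SDS-PAGE and probed with rabbit anti-caspase-3 (1:2,000) and HRP anti-rabbit, with chemiluminescent detection.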

[6] = system: basal apoptotic parameters; assay: Basal apoptotic parameters in sham-operated animals; format: in vivo, rat; conditions: sham-operated animals (unpublished data)
[7] = system: DNA fragmentation in cultured primary rat thymocytes; assay: DNA fragmentation; format: cell-based
Outline: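 Thymocytes were cultured for 24 h at 10 × 10^6 cells/ml in CytoSF4 plus l-glutamine and antibiotics, with test compound at a range of concentrations. Cells fixed 30 min on ice in 70% EtOH and stained in PBS/0.1% Triton X-100/RNase A/25 μg/ml PI. Subdiploid DNA by flow cytometry, 20,000 events, duplicate samples, debris gated out on forward scatter. IC50 by 4-parameter fit.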

[8] = Drug levels in plasma, blood and spleen of rats under continuous i.v. infusion; format: in vivo; conditions: rat, intravenous, 2 mg/kg/h
Outline: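 Test compound was given to rats by continuous i.v. infusion after a 2 ml/kg bolus, delivered at 2 ml/h/kg for 24 h. Dose rates were 2 mg/kg/h for plasma and spleen levels, and 0.5 or 1.5 mg/kg/h for blood levels.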

[9] = molecular target: T4, Recombinant human caspase-3 (Homo sapiens, UniProt P42574); assay: M867 potency against recombinant human caspase-3; format: biochemical
T4 sequence (P42574 29-175 limits assumed): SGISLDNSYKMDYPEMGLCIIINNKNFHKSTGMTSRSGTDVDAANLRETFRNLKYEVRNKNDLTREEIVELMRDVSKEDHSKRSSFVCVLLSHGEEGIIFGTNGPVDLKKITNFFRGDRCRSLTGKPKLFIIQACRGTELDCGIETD
T4 sequence (P42574 176-277 limits assumed): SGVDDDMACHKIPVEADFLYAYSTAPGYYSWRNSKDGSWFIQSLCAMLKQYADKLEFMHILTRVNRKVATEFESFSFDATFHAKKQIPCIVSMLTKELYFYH

[10] = molecular target: T5, Recombinant human caspase-4 (Homo sapiens, UniProt P49662); assay: M867 potency against recombinant human caspase-4; format: biochemical
T5 sequence (P49662 81-270 limits assumed): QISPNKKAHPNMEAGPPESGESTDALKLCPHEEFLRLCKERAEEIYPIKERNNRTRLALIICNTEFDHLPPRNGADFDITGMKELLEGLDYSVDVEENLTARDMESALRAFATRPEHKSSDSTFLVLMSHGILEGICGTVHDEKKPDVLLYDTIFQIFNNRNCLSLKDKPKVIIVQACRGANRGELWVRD
T5 sequence (P49662 290-377 limits assumed): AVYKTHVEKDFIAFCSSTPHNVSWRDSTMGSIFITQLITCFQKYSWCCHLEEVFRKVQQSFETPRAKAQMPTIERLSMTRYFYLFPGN

[11] = molecular target: T6, Recombinant human caspase-2 (Homo sapiens, UniProt P42575); assay: M867 potency against recombinant human caspase-2; format: biochemical
T6 sequence (P42575 170-325 limits assumed): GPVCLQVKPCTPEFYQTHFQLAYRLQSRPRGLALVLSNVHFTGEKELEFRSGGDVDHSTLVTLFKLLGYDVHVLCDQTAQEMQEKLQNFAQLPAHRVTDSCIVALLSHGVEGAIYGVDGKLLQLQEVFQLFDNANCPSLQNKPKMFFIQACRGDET
T6 sequence (P42575 348-452 limits assumed): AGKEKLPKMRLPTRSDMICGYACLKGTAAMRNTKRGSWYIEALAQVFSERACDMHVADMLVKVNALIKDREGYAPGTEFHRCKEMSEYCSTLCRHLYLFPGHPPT

[12] = molecular target: T7, Recombinant human caspase-7 (Homo sapiens, UniProt P55210); assay: M867 potency against recombinant human caspase-7; format: biochemical
T7 sequence (P55210 24-198 limits assumed): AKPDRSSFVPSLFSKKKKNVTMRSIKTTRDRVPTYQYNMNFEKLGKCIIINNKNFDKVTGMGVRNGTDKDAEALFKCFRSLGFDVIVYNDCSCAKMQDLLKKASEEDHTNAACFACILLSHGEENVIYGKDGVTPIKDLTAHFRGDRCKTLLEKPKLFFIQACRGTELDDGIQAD
T7 sequence (P55210 207-303 limits assumed): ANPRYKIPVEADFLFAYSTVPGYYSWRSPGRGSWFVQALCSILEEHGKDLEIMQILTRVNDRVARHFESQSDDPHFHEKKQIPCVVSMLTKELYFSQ

[13] = molecular target: Recombinant human caspase-8 (Homo sapiens, UniProt Q14790); assay: M867 potency against recombinant human caspase-8; format: biochemical
Recombinant human caspase-8, sequence (Q14790 217-374 limits assumed): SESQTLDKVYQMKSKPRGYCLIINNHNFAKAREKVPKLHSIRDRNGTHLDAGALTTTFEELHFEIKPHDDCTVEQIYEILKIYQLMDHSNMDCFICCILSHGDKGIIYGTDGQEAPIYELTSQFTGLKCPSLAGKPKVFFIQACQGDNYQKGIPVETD
Recombinant human caspase-8, sequence (Q14790 385-479 limits assumed): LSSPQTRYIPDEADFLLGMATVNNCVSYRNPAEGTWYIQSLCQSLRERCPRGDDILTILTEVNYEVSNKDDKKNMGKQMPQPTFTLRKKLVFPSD

[14] = molecular target: T8, Recombinant human caspase-1 (Homo sapiens, UniProt P29466); assay: M867 potency against recombinant human caspase-1; format: biochemical
T8 sequence (P29466 120-297 limits assumed): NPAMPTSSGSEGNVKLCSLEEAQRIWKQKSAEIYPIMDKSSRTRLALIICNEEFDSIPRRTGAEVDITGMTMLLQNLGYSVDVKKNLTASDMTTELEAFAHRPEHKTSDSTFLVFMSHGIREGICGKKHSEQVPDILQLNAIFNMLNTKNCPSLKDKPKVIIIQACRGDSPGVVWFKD
T8 sequence (P29466 317-404 limits assumed): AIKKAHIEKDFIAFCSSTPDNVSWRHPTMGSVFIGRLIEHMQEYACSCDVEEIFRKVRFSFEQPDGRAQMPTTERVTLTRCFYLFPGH

[15] = system: αII-spectrin cleavage in cultured primary rat thymocytes; assay: αII-spectrin cleavage in cultured primary rat thymocytes; format: cell-based; conditions: read-out: IC50 spectrin, average of two to four experiments (single for zVAD-fmk and M808)
Outline: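 Rat thymocytes, isolated by tissue grinding in cold PBS/glucose/glutamine/1% FBS and filtered, were kept 24 h at 10 × 10^6 cells/ml in CytoSF4 with l-glutamine and antibiotics over a test compound concentration series. The read-out is the caspase-3-generated p120 αII-spectrin neoepitope. IC50 from a 4-parameter curve fit.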

[16] = crude extrapolation, septic rats (Fig. 4)
[17] = septic rats, continuous i.v. infusion

CCCCCN(C)CC(=O)[C@H](CC(=O)O)NC(=O)[C@H](CC)n1cc(C(C)(C)C)nc(NCc2nonc2C)c1=O [M867, (3S)-3-({(2S)-2-[5-tert-butyl-3-{[(4-methyl-1,2,5-oxadiazol-3-yl)methyl]amino}-2-oxopyrazin-1(2H)-yl]butanoyl}amino)-5-[methyl(pentyl)amino]-4-oxopentanoic acid]
Ki [1]: 805 nM | reduction of DNA fragmentation in thymocytes ([2]; CLP rats, i.v. infusion over 24 h after CLP, first experiment (Fig. 2 D, n = 10)): 57% | Percentage of subdiploid cells (±SE) ([2]; CLP rats, first experiment (n = 10; vehicle 25.12, sham 1.23)): 11.61 ± 2.95% | Percentage of subdiploid cells (±SE) ([2]; CLP rats, second experiment (n = 4-5; vehicle 33.49, sham 0.37)): 13.25 ± 4.70% | in vivo IC50 DNA fragmentation [2, 16]: 2 mg/kg/h | drug levels needed to inhibit DNA cleavage compared with αII-spectrin cleavage ([2]; experimental peritonitis, rats): fourfold | doses fully inhibiting DNA fragmentation [2, 17]: above 5 mg/kg/h | effect on DNA fragmentation in dose titration ([2]; septic rats, doses up to 10 mg/kg/h): almost abrogated | Ki [3]: 3440 nM | Ki [4]: 29500 nM | reduction of αII-spectrin cleavage in thymocytes ([5]; CLP rats, i.v. infusion over 24 h after CLP, first experiment (Fig. 2 C, n = 10)): 88% | Spectrin cleavage OD (±SE) ([5]; CLP rats, first experiment (n = 10; vehicle 0.97, sham 0.21)): 0.30 ± 0.01 OD | Spectrin cleavage OD (±SE) ([5]; CLP rats, second experiment (n = 4-5; vehicle 0.58, sham 0.12)): 0.18 ± 0.01 OD | in vivo IC50 αII-spectrin cleavage [5, 16]: 0.5 mg/kg/h | inhibition of αII-spectrin cleavage ([5]; septic rats, 2 mg/kg/h): almost complete inhibition | doses achieving abolition of αII-spectrin cleavage [5, 17]: below 2 mg/kg/h | caspase-3 processing (caspase-3 processing): processed equally well | effect on basal apoptotic parameters [6]: no effect | effect on DNA fragmentation ([7]; 0.1 μM, cultured thymocytes): without affecting | concentration at 24 h ([8]; plasma): 650 ± 180 nM | concentration at 24 h ([8]; spleen): 370 ± 100 nM | Ki [9]: 1.4 nM | Ki [10]: 495 nM | Ki [11]: > 100000 nM | Ki [12]: 8.9 nM | Ki [13]: 4030 nM | Ki [14]: 107 nM

COC(=O)C[C@H](NC(=O)[C@H](C)NC(=O)[C@@H](NC(=O)OCc1ccccc1)C(C)C)C(=O)CF [zVAD-fmk, zVAD-fluoromethyl ketone, reference compound] (Cbz-Val-Ala-Asp(OMe)-CH2F)
IC50 [15]: 600 nM | IC50 ([7]; read-out: IC50 subdiploid, cultured rat thymocytes, average of two to four experiments (single for zVAD-fmk and M808)): 25000 nM
